Assay results from different studies.
Matrix: PAMPA

SMILES | tested at | time | pH | Papp
Cc1c(S(=O)(=O)N2CCn3nccc3C2)cc(C(=O)NCc2cccnc2N2CCCC2)n1C | – | – | – | 27.9 ×10⁻⁶ cm/s
C=C(CC(=O)OC)C(=O)OCOC(=O)OC(C)C | 10 µM | 4 h | pH 7.4 | > 10 ×10⁻⁶ cm/s
Cc1c(S(=O)(=O)N2CCn3cncc3C2)cc(C(=O)NCc2c(F)ccnc2N2CCCC2)n1C | – | – | – | 19.1 ×10⁻⁶ cm/s
O=C(OCc1ccccc1)c1ccc(O)cc1 | 5 µM | – | pH 7.4 | 3.79 ×10⁻⁶ cm/s
Cc1[nH]c(C)c(S(=O)(=O)Nc2ccc(C(F)(F)F)c(Cl)c2)c1C(=O)N1CCC(F)(F)C1 | – | – | – | 7.3 ×10⁻⁶ cm/s
CCCCCOC(=O)c1ccc(O)cc1 | 5 µM | – | pH 7.4 | 4.28 ×10⁻⁶ cm/s
C=C(CC(=O)OC)C(=O)OCOC(=O)C(C)(C)C | 10 µM | 4 h | pH 7.4 | > 10 ×10⁻⁶ cm/s
CCCCCCCCOC(=O)c1ccc(O)cc1 | 5 µM | – | pH 7.4 | 0.73 ×10⁻⁶ cm/s
Cc1[nH]c(C)c(S(=O)(=O)Nc2ccc(C(F)(F)F)c(Cl)c2Cl)c1C(=O)N1CCC(F)(F)C1 | – | – | – | 0.18 ×10⁻⁶ cm/s
CCOC(=O)c1ccc(O)cc1 | 5 µM | – | pH 7.4 | 4.72 ×10⁻⁶ cm/s
C=C(CC(=O)OCc1oc(=O)oc1C)C(=O)OCc1oc(=O)oc1C | 10 µM | 4 h | – | ~15 ×10⁻⁶ cm/s
Cc1c(S(=O)(=O)N2CCc3[nH]ncc3C2)cc(C(=O)NCc2cccnc2N2CCCC2)n1C | – | – | – | 14.4 ×10⁻⁶ cm/s
C=C(CC(=O)OCOC(=O)C(C)(C)C)C(=O)OCOC(=O)C(C)(C)C | 10 µM | 4 h | pH 7.4 | > 10 ×10⁻⁶ cm/s
CCCCOC(=O)c1ccc(O)cc1 | 5 µM | – | pH 7.4 | 5.68 ×10⁻⁶ cm/s
Cc1c(S(=O)(=O)N2CCc3n[nH]cc3C2)cc(C(=O)NCc2c(F)ccc3cnn(C)c23)n1C | – | – | – | 11 ×10⁻⁶ cm/s
